According to ChEMBL document CHEMBL1128466, “Synthesis and antimalarial activities of several fluorinated artemisinin derivatives” (1995):

Key:
Type in all cases: functional
[1] = test system: Plasmodium falciparum; test: Relative activity against Plasmodium falciparum FCR3 compared to artemisinin as IC50 ratio
In short: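 In vitro screen of P. falciparum strain FCR3 cultures by a modified Desjardins method. The value is the ratio of artemisinin activity to that of each fluorinated derivative.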

[2] = test system: Plasmodium falciparum; test: Relative activity against Plasmodium falciparum D6 compared to artemisinin as IC50 ratio
[3] = test system: Plasmodium falciparum; test: Relative activity against Plasmodium falciparum W-2 compared to of IC50 value of artemisinin as IC50 ratio
[4] = test system: Plasmodium falciparum; test: Relative activity against Plasmodium falciparum W2 compared to arteether as IC50 ratio
[5] = test system: Plasmodium falciparum; test: Relative activity against Plasmodium falciparum D6 compared to arteether as IC50 ratio

Compound	Ratio [1]	Ratio [2]	Ratio [3]	Ratio [4]	Ratio [5]
C[C@@H]1CC[C@H]2[C@@](C)(O)[C@@H](OCc3cccc(F)c3)O[C@@H]3O[C@@]4(C)CC[C@@H]1[C@]32OO4	0.11				
C[C@@H]1CC[C@H]2[C@@](C)(O)[C@@H](OCc3ccc(F)cc3)O[C@@H]3O[C@@]4(C)CC[C@@H]1[C@]32OO4	0.1				
C[C@H]1[C@@H](CC(F)F)O[C@@H]2O[C@@]3(C)CC[C@H]4[C@H](C)CC[C@@H]1[C@@]24OO3		3.8	1.1	0.73	1.3
C[C@H]1[C@@H](OCc2ccc(F)cc2)O[C@@H]2O[C@@]3(C)CC[C@H]4[C@H](C)CC[C@@H]1[C@@]24OO3	0.04				
CCO[C@H]1O[C@@H]2O[C@@]3(C)CC[C@H]4[C@H](C=O)CC[C@@H]([C@H]1C)[C@@]24OO3		1.2	1.4	0.8	0.1
C[C@@H]1CC[C@H]2[C@@](C)(O)[C@@H](OCC(F)(F)F)O[C@@H]3O[C@@]4(C)CC[C@@H]1[C@]32OO4		0.15	0.14		
CCO[C@H]1O[C@@H]2O[C@@]3(C)CC[C@H]4[C@H](C)C(F)(F)C[C@@H]([C@H]1C)C24OO3 (single isomer, unassigned)		1.4	1.2	0.8	0.5
CCO[C@H]1O[C@@H]2O[C@@]3(C)CC[C@H]4[C@H](C)C(=O)C[C@@H]([C@H]1C)[C@@]24OO3		0.5	1.2	0.6	0.05
CCO[C@H]1O[C@@H]2O[C@@]3(C)CC[C@H]4[C@H](C)CC[C@@H]([C@@]1(C)O)[C@@]24OO3		0.08	0.06		
C[C@@H]1CC[C@H]2[C@@](C)(O)[C@@H](OCc3c(F)c(F)c(F)c(F)c3F)O[C@@H]3O[C@@]4(C)CC[C@@H]1[C@]32OO4	0.1				
C[C@@H]1CC[C@H]2[C@@](C)(O)[C@@H](OCc3ccccc3F)O[C@@H]3O[C@@]4(C)CC[C@@H]1[C@]32OO4	0.11				
CCO[C@H]1O[C@@H]2O[C@@]3(C)CC[C@H]4[C@H](C(F)F)CC[C@@H]([C@H]1C)[C@@]24OO3		1	2	1.5	0.3
C[C@H]1[C@@H](CC(C)(F)F)O[C@@H]2O[C@@]3(C)CC[C@H]4[C@H](C)CC[C@@H]1[C@@]24OO3		1.2	0.5	0.3	0.4
CCO[C@H]1O[C@@H]2O[C@@]3(C)CC[C@H]4[C@H](C)CC[C@@H]([C@]1(C)O)[C@@]24OO3		0.45	0.3		
C[C@@H]1CC[C@H]2[C@](C)(O)[C@@H](OCC(F)(F)F)O[C@@H]3O[C@@]4(C)CC[C@@H]1[C@]32OO4		1.8	1.5		
CCO[C@H]1O[C@@H]2O[C@@]3(C)CC[C@H]4C(C)=C(F)C[C@@H]([C@H]1C)[C@@]24OO3		0.6	0.5	0.3	0.2
